Results pooled from the literature.
Cell line: OVCAR-5
Effect on: cell growth or viability

SMILES | assay | setting | quantity | result
CC[C@@H]1C=CC(=O)O[C@@H]1C[C@@H](O)[C@H](C)[C@H](OC)[C@@H](C)Cc1ccc(F)cc1 | MTT | 48 h | GI50 | 75.3 nM
COc1cccc(Oc2ccccc2NC(=O)CNC(=O)c2cccc3ccccc23)c1 | SRB | 48 h | GI50 | 1120 nM
CCN1CCN(Cc2ccc(Nc3ncc(F)c(-c4cc(F)c5nc(C)n(C(C)C)c5c4)n3)nc2)CC1 | CCK-8 | – | IC50 | 2500 nM
C/C=C/C[C@H](C)[C@@H](OC)[C@@H](C)[C@H](O)C[C@H]1OC(=O)C=C[C@H]1CC | MTT | 48 h | GI50 | 21.9 nM
COc1ccc(-c2ccc(-c3ccc(C(=N)N)nc3)s2)cc1 | SRB | – | GI50 | 1670 nM
Cc1cc(C)n(C(=S)[S][Au][PH](CCCCCC[PH]([Au][S]C(=S)n2nc(C)cc2C)(c2ccccc2)c2ccccc2)(c2ccccc2)c2ccccc2)n1 | – | – | GI50 | 1210 nM
COc1ccc(C(=O)/C=C/c2cccc(Cl)c2)cc1S(N)(=O)=O | SRB | 48 h | GI50 | 1900 nM
CC[C@@H]1C=CC(=O)O[C@@H]1C[C@@H](O)[C@H](C)[C@H](O)[C@@H](C)Cc1ccc(F)cc1 | MTT | 48 h | GI50 | 16.5 nM
COc1ccccc1/C=C/C(=O)c1ccc(OC)c(S(N)(=O)=O)c1 | SRB | 48 h | GI50 | 2200 nM
S=C([S][Au-][P+](CCCCCC[P+]([Au-][S]C(=S)n1cccn1)(c1ccccc1)c1ccccc1)(c1ccccc1)c1ccccc1)n1cccn1 | – | – | GI50 | 3630 nM
COc1cc(-c2ccc(-c3ccc(C(=N)N)nc3)s2)cc(OC)c1OC | SRB | – | GI50 | 2100 nM
